Results reported in ChEMBL document CHEMBL1268987, “Identification of 2-oxo-N-(phenylmethyl)-4-imidazolidinecarboxamide antagonists of the P2X(7) receptor” (Bioorg Med Chem Lett, 2010).
pIC50: −log10 of the molar value. Values after ≈ are worked out from the molar mass of the structure shown. Active and inactive are the calls of the source. The rule behind the calls is not given here.

Legend:
P2X purinoceptor 7 [1] = target: T1, P2X purinoceptor 7 (Homo sapiens, UniProt Q99572); assay: Antagonist activity at human recombinant P2X7 receptor expressed in HEK293 cells by ethidium accumulation assay; assay type: functional, cell-based
T1 sequence (Q99572 whole entry): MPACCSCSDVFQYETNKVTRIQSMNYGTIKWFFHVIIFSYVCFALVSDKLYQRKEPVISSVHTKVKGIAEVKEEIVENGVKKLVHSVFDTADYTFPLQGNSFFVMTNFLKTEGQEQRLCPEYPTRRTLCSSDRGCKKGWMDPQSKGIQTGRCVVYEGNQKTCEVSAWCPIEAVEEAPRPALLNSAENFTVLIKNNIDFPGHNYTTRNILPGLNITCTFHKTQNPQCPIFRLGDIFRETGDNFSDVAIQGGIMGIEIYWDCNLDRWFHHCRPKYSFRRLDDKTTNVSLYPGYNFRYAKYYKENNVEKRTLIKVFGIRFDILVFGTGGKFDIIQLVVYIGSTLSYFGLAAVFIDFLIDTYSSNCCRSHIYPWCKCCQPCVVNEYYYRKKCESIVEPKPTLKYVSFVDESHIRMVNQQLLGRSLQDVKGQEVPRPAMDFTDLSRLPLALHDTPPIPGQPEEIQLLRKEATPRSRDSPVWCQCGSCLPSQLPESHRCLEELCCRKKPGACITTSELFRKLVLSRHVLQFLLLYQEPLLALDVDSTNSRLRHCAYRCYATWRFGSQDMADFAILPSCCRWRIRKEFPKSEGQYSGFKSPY
How it was run: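 Ethidium accumulation read-out: ATP activation of the receptor opens a large pore, and uptake of ethidium bromide dye into the cells is measured by fluorescence.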

MDCK = assay: Efflux ratio of permeability from apical to basolateral side over basolateral to apical side in MDCK cells expressing MDR; assay type: ADME, cell-based, Canis lupus familiaris; settings: dog
[2] = Half life in monkey at 1 mg/kg, iv and 3 mg/kg, po; assay type: ADME, organism-based, Macaca mulatta; settings: rhesus monkey, in vivo
How it was run: (§1)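 Cross-species pharmacokinetics (rat, dog, monkey), n = 3 per species. Parameters were derived from 1 mg/kg iv or 3 mg/kg po profiles: blood clearance, Vss, half-life and oral bioavailability.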

[3] = Half life in dog at 1 mg/kg, iv and 3 mg/kg, po; assay type: ADME, organism-based, Canis lupus familiaris; settings: in vivo; how it was run: as §1
[4] = Drug level in rat chronic joint pain model blood at 20 mg/kg, po after 1 hr; assay type: ADME, organism-based; parameters: dose 20 mg/kg, route oral; settings: read-out: Drug uptake
How it was run: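 In the rat chronic joint pain model, blood concentrations were measured 1.0 h after a 20 mg/kg oral dose.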

[5] = Volume of distribution at steady state in dog at 1 mg/kg, iv and 3 mg/kg, po; assay type: ADME, organism-based, Canis lupus familiaris; settings: in vivo, read-out: Vdss; how it was run: as §1
[6] = Volume of distribution at steady state in monkey at 1 mg/kg, iv and 3 mg/kg, po; assay type: ADME, organism-based, Macaca mulatta; settings: rhesus monkey, in vivo, read-out: Vdss; how it was run: as §1
[7] = Oral bioavailability in rat at 1 mg/kg, iv and 3 mg/kg, po; assay type: ADME, organism-based; settings: in vivo; how it was run: as §1
[8] = Clearance in monkey blood at 1 mg/kg, iv and 3 mg/kg, po; assay type: ADME, organism-based, Macaca mulatta; settings: rhesus monkey; how it was run: as §1
[9] = Half life in rat at 1 mg/kg, iv and 3 mg/kg, po; assay type: ADME, organism-based; settings: in vivo; how it was run: as §1
[10] = Solubility of the compound in FeSSIF; assay type: physicochemical
[11] = Half life in rat blood at 1 mg/kg, iv; assay type: ADME, organism-based; parameters: dose 1 mg/kg, route intravenous
Rattus norvegicus [12] = assay: Reversal of FCA-induced hypersensitivity in rat chronic joint pain model at 20 mg/kg, po after 1 to 6 hrs; assay type: functional, organism-based; parameters: dose 20 mg/kg
How it was run: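 Chronic joint pain model in rat. Hypersensitivity was induced by intra-articular FCA, and oral dosing at 20 mg/kg began 13 days post FCA. Response was assessed at 1, 3 and 6 h post-dose. Celecoxib at 30 mg/kg po served as comparator.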

[13] = Protein binding in rat plasma; assay type: ADME, cell-free; settings: read-out: PPB (converted)
[14] = Volume of distribution at steady state in rat at 1 mg/kg, iv and 3 mg/kg, po; assay type: ADME, organism-based; settings: in vivo, read-out: Vdss; how it was run: as §1
[15] = Oral bioavailability in dog at 1 mg/kg, iv and 3 mg/kg, po; assay type: ADME, organism-based, Canis lupus familiaris; settings: in vivo; how it was run: as §1
[16] = Oral bioavailability in monkey at 1 mg/kg, iv and 3 mg/kg, po; assay type: ADME, organism-based, Macaca mulatta; settings: rhesus monkey, in vivo; how it was run: as §1
[17] = Clearance in rat blood at 1 mg/kg, iv and 3 mg/kg, po; assay type: ADME, organism-based; how it was run: as §1
[18] = Clearance in dog blood at 1 mg/kg, iv and 3 mg/kg, po; assay type: ADME, organism-based, Canis lupus familiaris; how it was run: as §1
[19] = (§2) Clearance in rat blood at 1 mg/kg, iv; assay type: ADME, organism-based; parameters: dose 1 mg/kg, route intravenous; settings: blood
How it was run: (§3)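 Rat blood clearance was determined after a single iv infusion at 1 mg/kg.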

[20] = Ratio of drug level in brain to plasma in rat chronic joint pain model at 20 mg/kg, po after 1 hr; assay type: ADME, organism-based; parameters: dose 20 mg/kg, route oral; settings: brain and plasma, read-out: BBR
P2X purinoceptor 7 [21] = target: T2, P2X purinoceptor 7 (Rattus norvegicus, UniProt Q64663); assay: Antagonist activity at rat recombinant P2X7 receptor; assay type: functional
T2 sequence (Q64663 whole entry): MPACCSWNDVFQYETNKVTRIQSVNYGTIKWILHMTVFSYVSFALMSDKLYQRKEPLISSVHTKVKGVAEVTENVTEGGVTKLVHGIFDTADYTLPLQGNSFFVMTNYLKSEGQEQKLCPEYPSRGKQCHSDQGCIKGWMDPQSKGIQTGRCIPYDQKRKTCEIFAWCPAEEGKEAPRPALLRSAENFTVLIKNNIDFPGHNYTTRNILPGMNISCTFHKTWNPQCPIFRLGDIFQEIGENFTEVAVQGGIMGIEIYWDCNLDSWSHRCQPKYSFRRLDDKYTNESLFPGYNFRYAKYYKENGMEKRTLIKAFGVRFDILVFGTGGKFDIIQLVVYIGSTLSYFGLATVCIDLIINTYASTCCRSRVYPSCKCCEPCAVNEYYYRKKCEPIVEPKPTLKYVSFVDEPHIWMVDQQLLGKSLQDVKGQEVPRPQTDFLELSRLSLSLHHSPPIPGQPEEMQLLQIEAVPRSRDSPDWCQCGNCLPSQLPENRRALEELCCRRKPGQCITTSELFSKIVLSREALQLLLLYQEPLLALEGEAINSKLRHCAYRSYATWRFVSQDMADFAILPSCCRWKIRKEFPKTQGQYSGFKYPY

[22] = Metabolic stability in rat liver microsomes assessed as intrinsic clearance measured per gram of tissue; assay type: ADME, Microsome
Rattus norvegicus [23] = assay: as §2; assay type: ADME, organism-based; parameters: dose 1 mg/kg, route intravenous; settings: in vivo; how it was run: as §3
[24] = Lipophilicity, log D of the compound at pH 7.4; assay type: physicochemical; settings: buffer
[25] = Half life in rat at 3 mg/kg, po; assay type: ADME, organism-based; parameters: dose 3 mg/kg, route oral; settings: in vivo
[26] = Cmax in rat at 3 mg/kg, po; assay type: ADME, organism-based; parameters: dose 3 mg/kg, route oral; settings: in vivo
[27] = Clearance in rat at 3 mg/kg, po; assay type: ADME, organism-based; parameters: dose 3 mg/kg, route oral; settings: in vivo

## CN1C(=O)C(F)(F)C[C@H]1C(=O)NCc1cccc(C(F)(F)F)c1Cl
P2X purinoceptor 7 [1]
  pIC50: 8.40

## CN1C(=O)C(C)(C)C[C@H]1C(=O)NCc1cccc(C(F)(F)F)c1Cl
P2X purinoceptor 7 [1]
  pIC50: 7.60

## Cc1cccc(N2C[C@@H](C(=O)NCc3cccc(C(F)(F)F)c3Cl)N(C)C2=O)n1
P2X purinoceptor 7 [1]
  pIC50: 7.10

## CN1C(=O)N(c2nccn2C)C[C@H]1C(=O)NCc1cccc(C(F)(F)F)c1Cl
P2X purinoceptor 7 [1]
  pIC50: 8.40
MDCK
  Ratio: 5.3

## CN1C(=O)OC[C@H]1C(=O)NCc1cccc(C(F)(F)F)c1Cl
P2X purinoceptor 7 [1]
  pIC50: 7.80

## CN1C(=O)NC[C@H]1C(=O)NCc1ccc(Cl)cc1Cl
[2]
  half-life: 2.9 h
[3]
  half-life: 5.7 h
[4]
  concentration at 1 h: 56.4 µM
[5]
  Vd: 0.8 L/kg
[6]
  Vd: 1.2 L/kg
[7]
  bioavailability: 100%
[8]
  clearance: 7 mL/min/kg
[9]
  half-life: 2.8 h
[10]
  solubility: 780 µg/mL (≈ 2580 µM)
[11]
  half-life: 2.8 h
Rattus norvegicus [12]
  Activity: Active
[13]
  fraction unbound: 0.35
[14]
  Vd: 1.3 L/kg
[15]
  bioavailability: 100%
[16]
  bioavailability: 99%
[17]
  clearance: 6 mL/min/kg
[18]
  clearance: 2 mL/min/kg
[19]
  clearance: 6 mL/min/kg
P2X purinoceptor 7 [1]
  pIC50: 8.00
[20]
  Kp at 1 h: 0.3

## CN1C(=O)N(CCN2CCOCC2)C[C@H]1C(=O)NCc1cccc(C(F)(F)F)c1Cl
P2X purinoceptor 7 [1]
  pIC50: 7.60
MDCK
  Ratio: 11.9

## CN1C(=O)NC[C@H]1C(=O)NCc1cccc(Cl)c1Cl
P2X purinoceptor 7 [1]
  pIC50: 7.60

## CN1C(=O)CC[C@H]1C(=O)NCc1cccc(C(F)(F)F)c1Cl [GSK1482160]
[2]
  half-life: 0.9 h
[3]
  half-life: 0.7 h
[5]
  Vd: 0.9 L/kg
[6]
  Vd: 1.1 L/kg
P2X purinoceptor 7 [21]
  pIC50: 6.60
[8]
  clearance: 17 mL/min/kg
[9]
  half-life: 1.5 h
[14]
  Vd: 1 L/kg
[15]
  bioavailability: 69%
[16]
  bioavailability: 57%
[17]
  clearance: 9 mL/min/kg
[18]
  clearance: 14 mL/min/kg

## CN1C(=O)COC[C@H]1C(=O)NCc1cccc(C(F)(F)F)c1Cl
P2X purinoceptor 7 [1]
  pIC50: 8.40

## CN1C(=O)NC[C@H]1C(=O)NCc1cccc(C(F)(F)F)c1Cl
P2X purinoceptor 7 [1]
  pIC50: 8.40
MDCK
  Ratio: 2.1

## CN1C[C@@H](C(=O)NCc2ccc(Cl)cc2Cl)N(C)C1=O
[11]
  half-life: 0.6 h
[22]
  CLint scaled: < 0.5 mL/min/g
Rattus norvegicus [23]
  clearance: 30 mL/min/kg
P2X purinoceptor 7 [1]
  pIC50: 8.70

## Cc1ncccc1N1C[C@@H](C(=O)NCc2ccc(Cl)cc2Cl)N(C)C1=O
[4]
  concentration at 1 h: 16.8 µM
[24]
  logD: 2.2
[25]
  half-life: 2.3 h
P2X purinoceptor 7 [21]
  pIC50: 7.20
Rattus norvegicus [12]
  Activity: inactive
[26]
  Cmax: 1070 ng/mL
[27]
  CL/F: 17 mL/min/kg
P2X purinoceptor 7 [1]
  pIC50: 8.00
MDCK
  Ratio: 4.9
[20]
  Kp at 1 h: < 0.1

## CN1C(=O)N(c2cn(C)cn2)C[C@H]1C(=O)NCc1cccc(C(F)(F)F)c1Cl
P2X purinoceptor 7 [1]
  pIC50: 8.60

## CN1C[C@@H](C(=O)NCc2cccc(Cl)c2Cl)N(C)C1=O
[11]
  half-life: 0.4 h
[19]
  clearance: 49 mL/min/kg
P2X purinoceptor 7 [1]
  pIC50: 8.00

## CN1CCC(N2C[C@@H](C(=O)NCc3cccc(C(F)(F)F)c3Cl)N(C)C2=O)CC1
P2X purinoceptor 7 [1]
  pIC50: 7.50
MDCK
  Ratio: 3.2

## Cc1ncccc1N1C[C@@H](C(=O)NCc2cccc(C(F)(F)F)c2Cl)N(C)C1=O
P2X purinoceptor 7 [1]
  pIC50: 8.30
MDCK
  Ratio: 4.4

## Cc1cc(N2C[C@@H](C(=O)NCc3cccc(C(F)(F)F)c3Cl)N(C)C2=O)ccn1
P2X purinoceptor 7 [1]
  pIC50: 8.00
MDCK
  Ratio: 1.9
